Data on 1 molecule can be found in ChEMBL document CHEMBL1151419, “Antimicrobial effect of halocidin-derived peptide in a mouse model of Listeria infection” (Antimicrob Agents Chemother, 2007).

By MIC is commonly meant the least concentration at which growth counts as inhibited.

Converted amounts (≈) assume the structure as drawn. The source made the active and inactive calls. The calls are words filed in the database; no cut-off is given here. Bridge positions count the residues as written; N and C are the ends. Peptide text beside a SMILES is read from it. I, II: the chains in the order shown.

In data set [1] the test system is Listeria monocytogenes. As to the kind of experiment: Antimicrobial activity against Listeria monocytogenes ATCC 19111 infected in BALB/c mouse assessed as survival of mouse at 4 mg/kg, iv administered 2 hrs after bacterial challenge measured after 4 days. It counts as functional, organism-based. Also noted: dose 4 mg/kg. An outline of the steps:
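Mice (n = 10) were infected by tail vein with 2 x 10^5 L. monocytogenes, grown 18 h at 37°C in brain heart infusion broth. A single i.v. dose of 4 mg/kg in 100 µl PBS was given 2 h after infection; PBS-treated infected mice served as vehicle control. Surviving mice were counted daily for 15 days.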

The subject of data set [2] is Staphylococcus aureus. Put plainly: Antimicrobial activity against methicillin-resistant Staphylococcus aureus CCARM 3695 after 18 hrs by broth microdilution assay. It counts as functional. The settings on record: CCARM 3695, 18 h. An outline of the steps:
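Broth microdilution (modified CLSI). Overnight stationary-phase Mueller-Hinton broth cultures diluted to 2 x 10^5 CFU/ml final. Peptide serially twofold diluted in 0.01% acetic acid (stock series 640 down to 10 µg/ml); 11 µl added to 100 µl of bacteria. After 18 h at 37°C, MIC taken as the lowest concentration preventing visible turbidity.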

Data set [3] has as its system Listeria monocytogenes. Put plainly: Antimicrobial activity against Listeria monocytogenes ATCC 19111 infected in BALB/c mouse assessed as survival of mouse at 4 mg/kg, iv administered immediately after bacterial challenge measured after 6 days. It counts as functional. To be noted: ATCC 19111, 144 h. Put shortly: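 L. monocytogenes grown 18 h at 37°C in brain heart infusion broth and frozen at –80°C; viability checked by plating. Mice infected via tail vein with 2 x 10^5 bacteria each. A single 4 mg/kg i.v. dose in 100 µl PBS was given immediately or 2 h after infection; PBS vehicle controls. Ten mice per group; survivors counted daily for 15 days.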

A short description of data set [4]: Toxicity against human erythrocytes in assay tube containing mixture of erythrocytes/Listeria monocytogenes cells at 40 ug/ml after 30 mins. It counts as cell-based. The settings on record: erythrocyte, 0.5 h. An outline of the steps: (§1)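 Washed mid-log L. monocytogenes (final 1 x 10^5 CFU/ml) was mixed with human blood cells (final 5 x 10^8 cells/ml) and peptide (final 40 µg/ml) in PBS at 37°C. A peptide-free control was included. At 10, 20 and 30 min, aliquots were plated on TSA and colonies counted after overnight growth. Blood cells were counted by hemocytometer under light microscopy.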

In data set [5] the test system is Listeria monocytogenes. As to the kind of experiment: Antimicrobial activity against Listeria monocytogenes ATCC 19111 infected in BALB/c mouse at 4 mg/kg, iv in presence of increasing concentration of PGN. Format: functional, organism-based. The arrangement: dose 4 mg/kg.
Data set [6] relates to Listeria monocytogenes. As to the kind of experiment: Antibacterial activity against Listeria monocytogenes ATCC 19111 in assay tube containing mixture of erythrocyte/Listeria monocytogenes cells assessed as logarithmic reduction in CFU after 30 mins. Format: functional. Put shortly:
as §1

Data set [7] has as its system Listeria monocytogenes. As to the kind of experiment: Antimicrobial activity against Listeria monocytogenes ATCC 19111 after 18 hrs by broth microdilution assay. It counts as functional. To be noted: ATCC 19111, 18 h. Put shortly:
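Bacteria were grown overnight to stationary phase in Mueller-Hinton broth at 37°C and diluted to 2 x 10^5 CFU/ml. Line 3 used MHB plus 150 mM NaCl. Peptide stock (640 µg/ml in 0.01% acetic acid) was twofold serially diluted to 10 µg/ml, and 11 µl was added per 100 µl of cells. Turbidity was read after 18 h at 37°C; MIC was the minimum concentration visibly inhibiting growth.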
For orientation: Broth dilution looks for growth in wells or tubes with falling amounts of substance.

Data set [8] has as its system Listeria monocytogenes. As to the kind of experiment: Antimicrobial activity against Listeria monocytogenes ATCC 19111 infected in BALB/c mouse at 4 mg/kg, iv in presence of increasing concentration of pustulan. It counts as functional, organism-based. Also noted: dose 4 mg/kg.
In data set [9] the test system is Staphylococcus aureus. As to the kind of experiment: Antimicrobial activity against methicillin-resistant Staphylococcus aureus CCARM 3695 after 18 hrs by broth microdilution assay in presence of 150 mM NaCl. It counts as functional. To be noted: CCARM 3695, 18 h. An outline of the steps: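 Same broth microdilution, but the medium was Mueller-Hinton broth supplemented with 150 mM NaCl. Inoculum 2 x 10^5 CFU/ml final. Peptide twofold series in 0.01% acetic acid (stocks 640 to 10 µg/ml). After 18 h at 37°C, MIC read as the lowest concentration with no visible growth.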

The test system of data set [10] is Staphylococcus aureus. As to the kind of experiment: Antimicrobial activity against methicillin-resistant Staphylococcus aureus CCARM 3695 treated with supernatant containing 2 mg drug incubated for 10 mins with PBS containing 50 % normal human serum centrifuged for 3 hrs by radial diffusion assay. Format: functional, organism-based. Put shortly:
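2 mg peptide incubated 10 min at 37°C in 2 ml PBS, either serum-free or with 50% heat-treated normal human serum. Spun 3 h at 295,000 x g, 4°C. Then 5 µl of supernatant tested by radial diffusion against mid-log MRSA (4 x 10^6 CFU/ml underlay, 3 h at 37°C, overlay, overnight); clear zones measured.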

A further data set deals with Mus musculus. As to the kind of experiment: Toxicity in BALB/c mouse assessed as lethality at 4 mg/kg, iv repeated 4 times at 1-day interval measured after 2 weeks. To be noted: in vivo, 336 h. It counts as organism-based. Also noted: dose 4 mg/kg, route intravenous. Put shortly: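 Uninfected mice (n = 10) given 4 mg/kg i.v., repeated four times at 1-day intervals. Deaths monitored for 2 weeks.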

For data set [11], the system named is Listeria monocytogenes. Put plainly: Antimicrobial activity against Listeria monocytogenes ATCC 19111 infected in BALB/c mouse assessed as reduction in number of recovered CFU in spleen at 100 ug, iv measured after 3 days. It counts as functional, organism-based. Put shortly: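 Mice were infected i.v. with L. monocytogenes and immediately given 100 µg peptide in 100 µl PBS i.v.; PBS alone served as control. On days 1 and 3, liver and spleen were homogenized in PBS/0.1% BSA, serially diluted, and plated on TSA with 5% sheep blood. Colonies were counted after 18 h at 37°C. Three independent experiments; mean ± SD.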

Take `CC(C)C[C@H](NC(=O)CNC(=O)[C@H](Cc1cnc[nH]1)NC(=O)[C@H](Cc1cnc[nH]1)NC(=O)[C@H](CC(C)C)NC(=O)[C@H](CC(C)C)NC(=O)[C@H](C)N)C(=O)N[C@@H](CC(N)=O)C(=O)N[C@@H](CSSC[C@H](NC(=O)[C@H](CC(N)=O)NC(=O)[C@H](CC(C)C)NC(=O)CNC(=O)[C@H](Cc1cnc[nH]1)NC(=O)[C@H](Cc1cnc[nH]1)NC(=O)[C@H](CC(C)C)NC(=O)[C@H](CC(C)C)NC(=O)[C@H](C)NC(=O)[C@H](CC(N)=O)NC(=O)[C@H](CC(C)C)NC(=O)[C@H](Cc1c[nH]c2ccccc12)NC(=O)[C@@H](N)CCCCN)C(=O)N[C@@H](C)C(=O)N[C@@H](CCCCN)C(=O)NCC(=O)N[C@H](C(=O)N[C@@H](CC(C)C)C(=O)N[C@@H](C)C(=O)O)C(C)C)C(=O)N[C@@H](C)C(=O)N[C@@H](CCCCN)C(=O)NCC(=O)N[C@H](C(=O)N[C@@H](CC(C)C)C(=O)N[C@@H](C)C(=O)O)C(C)C` (I: H-KWLNALLHHGLNCAKGVLA-OH / II: H-ALLHHGLNCAKGVLA-OH; disulfide I:13-II:9): the outcome in the data set with Listeria monocytogenes [1], with Listeria monocytogenes [8], in the data set with Staphylococcus aureus [10] and in the data set with Listeria monocytogenes [11] was Active. Besides, the values for the MIC with Staphylococcus aureus [2], against Listeria monocytogenes [7] and with Staphylococcus aureus [9] were 8 µg/mL (≈ 2.24 µM), 4 µg/mL (≈ 1.12 µM) and 16 µg/mL, respectively. Further, in the data set on Listeria monocytogenes [3], the survival at 4 mg/kg was 100%. For the same molecule, the results for the Activity result (in data set [4]; with Listeria monocytogenes [6]; in the data set on Mus musculus) were “Non-toxic”, 3 and “Non-toxic”, respectively. Moreover, in the data set with Listeria monocytogenes [5], the outcome was inactive.
